The values that follow come from PubChem BioAssay AID493093 (Broad Institute, 2011).

Calls of active or inactive are those of the source.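 Rule for the calls: active = compounds lowering viability with an AC50 at or under ten times their top valid dose; inconclusive = flat curve with 30 to 70% viability loss, or poor fit; inactive = flat near zero, weak potency, or rising signal.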

System in one experiment: not listed separately
As to the kind of experiment: cytotoxicity toward BJeHLT cells – cell-based, dry powder, set 2, counter-screen for Ras selective lethality project, dose response (AID 493093). Particulars: BJeHLT fibroblasts viability, Alamar Blue fluorescence, 48 h; at 48 µM (top of the series). Summed up:
(§1)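 Material: BJeHLT fibroblasts, BJ cells transformed with hTERT, SV40 LT and ST; Amount: 1000 cells/well; Times: 48 h exposure, 37 °C, 5% CO2, ~16 h Alamar Blue; Detection: Alamar Blue conversion fluorescence, excitation 544 nm, emission 590 nm.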
In general terms: Counterscreens check selectivity or assay interference.
Turning to `Cc1onc(C(=O)N2CCN(C(c3ccncc3)c3ccncc3)CC2)c1[N+](=O)[O-]`, the activity change, negative = loss of viability is -2.93% (inactive).

Consider `Cc1onc(C(=O)N2CCN(C(c3ccccc3)c3ccccc3)CC2)c1Br`, for which the activity change, negative = loss of viability is 15.1% (inactive).

As to `CC(C)c1onc(C(=O)N2CCN(C(c3ccccc3)c3ccccc3)CC2)c1[N+](=O)[O-]`, the activity change, negative = loss of viability is 10% (inactive).

In the case of `Cc1oc(C)c(C(=O)N2CCN(C(c3ccccc3)c3ccccc3)CC2)c1C`, the activity change, negative = loss of viability was 19.3% (inactive).

For `Cc1ccc(C(=O)N2CCN(C(c3ccccc3)c3ccccc3)CC2)c([N+](=O)[O-])c1`, the activity change, negative = loss of viability was 13% (inactive).

In the case of `Cc1onc(C(=O)NCCNC(c2ccccc2)c2ccccc2)c1[N+](=O)[O-]`, the activity change, negative = loss of viability was -11.4% (inactive).

In the case of `CC(=O)Nc1c(C(=O)N2CCN(C(c3ccccc3)c3ccccc3)CC2)noc1C`, the activity change, negative = loss of viability was 8.25% (inactive).

In the case of `Cc1onc(C(=O)N2CCN(C(c3ccccc3)c3ccccc3)CC2)c1N`, the activity change, negative = loss of viability is -0.577% (inactive).

In the case of `O=[N+]([O-])c1ccc(CN2CCN(C(c3ccccc3)c3ccccc3)CC2)o1`, the activity change, negative = loss of viability was -7.38% (inactive).

Take `Cc1onc(C(=O)N2CCN(C(c3ccccc3)c3ccccc3)CC2)c1C`: the activity change, negative = loss of viability was 18.4% (inactive).

For `Cc1onc(C(=O)N2CCN(C(c3ccccc3)c3ccccc3)CC2)c1NS(C)(=O)=O`, the activity change, negative = loss of viability was 7.7% (inactive).

As to `O=C(c1noc2ccccc12)N1CCN(C(c2ccccc2)c2ccccc2)CC1`, the activity change, negative = loss of viability is 15.4% (inactive).

The same experiment, now with this note: BJeHLT fibroblasts viability, Alamar Blue fluorescence, 48 h; at 68 µM (top of the series).
Consider `Cc1onc(C(=O)N2CCN(Cc3ccccc3)CC2)c1[N+](=O)[O-]`, for which the activity change, negative = loss of viability was 4.74% (inactive).

With `COc1ccccc1N1CCN(C(=O)c2noc(C)c2[N+](=O)[O-])CC1`, the activity change, negative = loss of viability was 7.12% (inactive).

As to `Cc1onc(C(=O)N2CCOCC2)c1[N+](=O)[O-]`, the activity change, negative = loss of viability was 1.06% (inactive).

`CCOC(=O)N1CCN(C(=O)c2noc(C)c2[N+](=O)[O-])CC1`: the activity change, negative = loss of viability was 6.37% (inactive).

For `Cc1cc(C(=O)N2CCN(Cc3ccccc3)CC2)no1`, the activity change, negative = loss of viability is 1.07% (inactive).

Regarding `Cc1onc(C(=O)NCc2ccc(F)cc2)c1[N+](=O)[O-]`, the activity change, negative = loss of viability was 10.9% (inactive).

Another experiment deals with BJeHLT fibroblasts viability, Alamar Blue fluorescence, 48 h. The description is as above.
Conditions: not given
Summed up:
as §1
As for `Cc1onc(C(=O)N2CCN(C(c3ccccc3)c3ccc(Cl)cc3)CC2)c1[N+](=O)[O-]` (stereo not given), the AC50 is 0.51 µM.

For `COc1ccc(C(c2ccc(OC)cc2)N2CCN(C(=O)c3ccc([N+](=O)[O-])o3)CC2)cc1`, the AC50 is 6.85 µM.

Regarding `COc1ccc(C(c2ccc(OC)cc2)N2CCN(C(=O)c3noc(C)c3[N+](=O)[O-])CC2)cc1`, the AC50 was 5.32 µM.

Turning to `O=C(c1ccc([N+](=O)[O-])o1)N1CCN(C(c2ccc(F)cc2)c2ccc(F)cc2)CC1`, the half-maximal activity concentration (AC50) is 12.1 µM.

`Cc1onc(C(=O)N2CCCN(C(c3ccccc3)c3ccccc3)CC2)c1[N+](=O)[O-]`: the AC50 is 2.79 µM.

`O=C(c1ccc([N+](=O)[O-])o1)N1CCN(C(c2ccccc2)c2ccccc2)CC1`: the AC50 is 18.9 µM.

For `Cc1onc(C(=O)N2CCN(C(c3ccccn3)c3ccccn3)CC2)c1[N+](=O)[O-]`, the AC50 was > 47.6 µM (inactive).

For `Cc1onc(C(=O)N2CCN(C(c3ccc(F)cc3)c3ccc(F)cc3)CC2)c1[N+](=O)[O-]`, the AC50 is 0.757 µM.

On to `O=C(NCCNC(c1ccccc1)c1ccccc1)c1ccc([N+](=O)[O-])o1`, for which the AC50 is 3.35 µM.

For the compound `Cc1onc(C(=O)N2CCN(C(c3ccccc3)c3ccccc3)CC2)c1[N+](=O)[O-]`, the AC50 was 4.97 µM.

In the case of `Cc1onc(C(=O)N2CCN(C(c3ccc(Cl)cc3)c3ccc(Cl)cc3)CC2)c1[N+](=O)[O-]`, the AC50 is 0.272 µM.

Regarding `O=C(c1ccc([N+](=O)[O-])o1)N1CCCN(C(c2ccccc2)c2ccccc2)CC1`, the AC50 is 46.2 µM.

The term AC50 denotes the concentration at which the activity in the assay is half-maximal.
